# Fibroblast inh: blocks proliferation of human lung fibroblasts. LL 47 human lung fibroblast viability, ATP luminescence; hits give low values. viability, % at 10 µM. hit rate 1.1% among 85,000;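 active = viability at or below 50% in the single dose screen; inactive = viability above 50%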;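 note: compound exposure lasted 72 h before the ATP readout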
#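 Material: Human LL 47 lung fibroblast cells | Input: 1,150 cells/well | Buffer or medium: IMEM plus 15% FBS | Compound dosing: 0.1% DMSO in all compound wells | Times: Overnight cell rest, 72 h compound treatment at 37 °C | Signal: CellTiter-Glo luminescence measuring cellular ATP | Measure: % viability versus median cells-only luminescence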
# PTEN del growth: growth suppressors of cells with PTEN tumor suppressor deletion; HCT116 PTEN-null viability, CellTiter-Glo, 60 h; hits give low values; AID 827; viability, % at 10 µM; hit rate 1.2% among 140,000;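 active = viability at or below a set limit, 4 SD under the median of all tested compounds, cut at about 3.7% in these data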;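 note: PTEN knockout HCT116 line with beta catenin targeted HCT116 as companion control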
# H69AR inhibit: growth inhibitors of human H69AR lung tumor cells | H69AR lung tumor viability, ATP luminescence, 72 h; hits give low values | viability, % at 10 µM | hit rate 6% among 85,000 | AID 598;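 active = viability at or below 40%; inactive = viability above 40%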;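 note: multidrug resistant small cell line overexpressing MRP-1 efflux transporter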
# HUVEC prolif 384: human endothelial cell proliferation inhibition; hit rate 1.1% among 86,000; viability, % at 10 µM (by protocol); HUVEC proliferation, CellTiter-Glo luminescence, 72 h; hits give low values;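 active = viability at or below 30%; inactive = viability above 30%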
# HCT116 bCat-KO: beta-catenin-lacking colon tumor cell growth suppression | HCT116 beta-catenin knockout viability, CellTiter-Glo, 60 h; hits give low values | viability, % at 10 µM | hit rate 1.5% among 140,000;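 active = viability at or under a set limit, the compound median less 4 SD, cut at about 6% in these data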
# A number is an active result; - = inactive; . = no result shown. The full list was thinned out, with hits kept by preference.
SMILES,Fibroblast inh,PTEN del growth,H69AR inhibit,HUVEC prolif 384,HCT116 bCat-KO
CC(C)=NOc1nc(N(C)C)nc(N(C)C)n1,.,-,.,.,-
COc1ccccc1N1CCN(Cc2nc(N)nc(Nc3ccc(C)cc3)n2)CC1,-,-,3.0,-,-
COc1cccc(C(=O)Nc2ccc3nc(N4CCOCC4)cc(C)c3c2)c1,-,-,-,-,-
CN(C)c1ccc(N/C=C/C(=O)c2ccc(F)cc2)cc1,-,-,35,-,-
COc1cc(/C=C2/CCC/C(=C\c3cc(O)c(OC)c(Cl)c3)C2=O)cc(Cl)c1O,.,1.9,.,.,2.0
CCOc1ccc(NC(=S)N(CCc2c(C)[nH]c3ccccc23)Cc2ccco2)cc1,.,-,.,.,-
Cc1nc2ccc(S(=O)(=O)NC(C(=O)Nc3nc4ccc(Cl)cc4s3)C(C)C)cc2s1 (centres undefined),-,-,30,-,-
Cc1ccc(-c2cc3c(nn2)-c2ccccc2C3=O)cc1,47,.,12,-,.
COc1ccc(/C(N)=N/OC(=O)c2ccc(C)c([N+](=O)[O-])c2)cc1OC,-,-,24.2,-,-
Clc1ccc(OCc2nnc3n2N=C(c2ccc4c(c2)OCCO4)CS3)c(Cl)c1,-,-,38,-,-
CN1CCc2c(sc3nc(SCC(=O)N4CCOCC4)nc(N)c23)C1,-,-,-,-,-
Cc1ccc(OCCn2cc(/C(N)=N/O)c3ccccc32)cc1C,-,-,34.9,-,-
COc1ccc(Cl)c(N2CCN(CCCNC(=O)Nc3ccc(C)cc3)CC2)c1,-,-,-,10,-
O=C(Nc1ccc(F)cc1)c1nc[nH]c1C(=O)Nc1ccc([N+](=O)[O-])cc1,.,1.4,.,.,1.3
FC(F)(F)c1nnc(-c2ccccc2)nc1Sc1ccc(Cl)cc1,.,-,.,.,-
Cc1nn(C)c(C)c1/C=N/N=C1\CCC2C3CCc4cc(O)ccc4C3CCC12C (centres undefined),.,-,.,.,3.1
CCn1c(SCC(=O)NC2CCCCC2)nc2c(c1=O)SC(C)C2 (centres undefined),-,-,38.9,-,-
CCOC(=O)C1C(=O)C=C(c2cccc(NS(C)(=O)=O)c2)CC1c1ccco1 (centres undefined),-,-,37,-,-
Cn1nnnc1Sc1nc(-c2cccnc2)nc2ccccc12,12,.,0.0,-,.
CCOC(=O)C(C(C)=O)c1c(Br)c(O)c(O)c2c(C(=O)c3ccc(C)cc3)coc12 (centres undefined),10,1.7,1.4,-,1.3
O=C(Nc1ccc(N2CCCCC2)cc1)c1cncc(Br)c1,-,-,-,-,-
COc1ccc(NC(=O)/C(Cl)=C(/Cl)S(=O)Cc2ccccc2)cn1 (centres undefined),1.2,1.5,1.7,2.2,1.5
CC(C)OC(=O)NCN1C(=O)C2C3C=CC(C3)C2C1=O (centres undefined),-,-,-,-,-
O=C(/C=C/c1ccccc1)NC(NC(=S)Nc1cccc(Cl)c1)C(Cl)(Cl)Cl (centres undefined),.,2.9,.,.,-
CCOc1ccc(C(=O)NCCn2cc(SCC(=O)Nc3cc(C)on3)c3ccccc32)cc1,-,-,33,-,-
SMILES,Fibroblast inh,PTEN del growth,H69AR inhibit,HUVEC prolif 384,HCT116 bCat-KO
NS(=O)(=O)c1cccnc1Nc1cccc(Cl)c1Cl,.,-,.,.,-
Cc1cccc(N2CCN(C(=O)c3ccc(Cl)c(S(=O)(=O)N4CCc5ccccc5C4)c3)CC2)c1C,.,-,.,.,-
Cc1cc(S(=O)(=O)N2CCN(Cc3ccc4c(c3)OCO4)CC2)cc(C)c1N1CCCC1=O,-,-,-,20,-
CCOC(=O)c1cnc(-n2nc(C)cc2C)nc1NNc1cc(-c2ccccc2)nc(C)n1,.,-,.,.,3.8
CC(C)CC(NC(=O)CCl)c1ccccc1 (centres undefined),.,-,.,.,-
N=c1n(CCN2CCCCC2)c2ccccc2n1CC(O)c1cccc(Br)c1 (centres undefined),46.4,-,22.3,-,-
COc1ccc(-c2cc(C(=O)Nc3cc(C)nn3-c3ccccc3)no2)cc1,-,-,-,-,-
CC(C)n1cc(NC(=O)c2cc(-c3ccccc3)on2)cn1,-,-,20.5,-,-
CCOC(=O)c1ccccc1NC(=O)CN1CCC(n2nnc3cc(F)ccc32)CC1,-,.,27.1,-,.
CCCCCCCCNC(C)C(O)c1ccc(SC(C)C)cc1 (centres undefined),4.0,1.3,1.7,2.6,1.6
COC(=O)c1ccc(COc2ccccc2/C=N/NS(=O)(=O)c2ccc(C)cc2)cc1,.,-,.,.,-
CCCCn1c(SCC(=O)Nc2sc3c(c2C(N)=O)CCC3)nnc1-c1ccccc1,-,.,25,-,.
O=C1C=C(Nc2ccc(Cl)cc2)CC(c2ccccc2)C1 (centres undefined),.,-,.,.,-
COCCCNC(=S)NC1CCCCC1,.,-,.,.,-
Clc1ccc(C(c2nnnn2C2CCCCC2)N(Cc2cccnc2)Cc2ccco2)cc1 (centres undefined),-,-,35.8,-,-
Cn1c(=O)c(C(=O)Nc2ccccn2)c(O)c2ccccc21,-,-,19,-,-
O=[N+]([O-])c1c(NCCCO)cc(SCc2ccco2)c2nonc12,.,-,.,.,-
C(=N\Nc1ncnc2sc3c(c12)CCC3)/c1cccs1,.,2.5,.,.,2.1
COC(=O)C(Cc1ccccc1)P(=O)(c1ccccc1)c1ccccc1 (centres undefined),.,-,.,.,-
COc1ccc(NC(=O)CCC(=O)N/N=C/c2ccc([N+](=O)[O-])s2)cc1,.,1.1,.,.,1.4
Cc1onc(-c2ccccc2Cl)c1C(=O)Nc1ccccc1N1CCOCC1,-,-,-,-,-
COc1ccc2c(c1)C1CC(C)(NC(=O)C1C(=O)c1ccccc1)O2 (centres undefined),-,-,-,-,-
CC(=O)N1N=C(c2ccc(C)o2)CC1c1ccc(Br)cc1 (centres undefined),.,-,.,.,-
CO/N=C(\c1nonc1N)N1CCN(c2ccc(Cl)cc2[N+](=O)[O-])CC1,.,-,.,.,-
O=C(NCCN1C(=O)S/C(=C\c2cccs2)C1=O)[C@H](Cc1ccccc1)N1C(=O)c2ccccc2C1=O,.,-,.,.,-
SMILES,Fibroblast inh,PTEN del growth,H69AR inhibit,HUVEC prolif 384,HCT116 bCat-KO
O=C(CC(=O)c1ccccc1O)c1ccc(F)cc1,.,-,.,.,-
O=c1[nH]c2ccccc2n1CCC1CCCCC1,-,-,-,-,-
O=C(NCc1ccco1)c1cc2n(n1)C(C(F)(F)F)CC(c1ccc(Br)cc1)N2 (centres undefined),-,-,-,-,-
NC(=O)c1oc2ccccc2c1NC(=O)c1nc2ccccc2s1,-,-,-,-,-
COc1ccc(-c2[nH]ncc2-c2ccc3c(c2)OCCO3)c(O)c1,.,-,.,.,-
Cc1c(NC(=S)NC(NC(=O)C(C)C)C(Cl)(Cl)Cl)c(=O)n(-c2ccccc2)n1C (centres undefined),.,-,.,.,-
CCc1nnc(NC(=O)c2ccc(S(=O)(=O)N(CC(C)C)CC(C)C)cc2)o1,-,-,25.1,-,-
COc1ccc(-n2nc(C(=O)NCC(=O)Nc3ccccn3)c3ccccc3c2=O)cc1Cl,.,-,.,.,-
Cc1nc(SCC(O)CO)c([N+](=O)[O-])[nH]1 (centres undefined),-,-,-,-,-
C=CCn1c(SCC(=O)c2[nH]c(C)c(C(=O)OC)c2C)nc2scc(-c3ccc(OC)c(OC)c3)c2c1=O,.,2.5,.,.,4.1
CCOc1c(OC)cccc1C1CC(=O)Nc2cc(OC)c(OC)cc21 (centres undefined),.,-,.,.,-
